Source: ChEMBL document CHEMBL1159051, “Synthesis and biological evaluation of oxadiazole derivatives as inhibitors of soluble guanylyl cyclase” (Bioorg Med Chem, 2010)
Active and inactive are the calls of the source. No cut-off for these calls is given here.

Assays:
Rattus norvegicus [1] = species on record: Rattus norvegicus; experiment: Inhibition of soluble guanylyl cyclase in rat aortic smooth muscle cells assessed as inhibition of SNP-stimulated cGMP formation by immunoassay
How it was run: (§1)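 Rat aortic smooth muscle cells were grown in high-glucose DMEM with 10% foetal calf serum plus penicillin/streptomycin, and passages 3–4 were used at confluence. Cells were pretreated with IBMX (1 mM, 5 min) to block phosphodiesterase, then exposed to compound for 20 min with IBMX still present. They were then stimulated with SNP for 15 min, and cGMP was measured by enzyme immunoassay.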

Rattus norvegicus [2] = species on record: Rattus norvegicus; experiment: Inhibition of soluble guanylyl cyclase in rat aortic smooth muscle cells assessed as inhibition of SNP-stimulated cGMP formation at 10 uM by immunoassay; how it was run: as §1
Rattus norvegicus [3] = species on record: Rattus norvegicus; experiment: Inhibition of soluble guanylyl cyclase in rat aortic smooth muscle cells assessed as inhibition of SNP-stimulated cGMP formation at 0.1 uM by immunoassay; how it was run: as §1

| SMILES | inhibition (Rattus norvegicus [1]) | inhibition (Rattus norvegicus [2]) | inhibition (Rattus norvegicus [3]) |
| --- | --- | --- | --- |
| O=c1onc2cnc3ccccc3n12 | Dose-dependent effect | Active | 85% |
| O=c1[nH]nc2n1-c1cc(Br)ccc1OC2 | inactive | – | – |
| O=C1c2ccccc2-n2c(noc2=O)[C@@H]2CCCN12 | inactive | – | – |
| O=c1onc2n1-c1cc(-c3cccc(C(F)(F)F)c3)ccc1OC2 | – | Active | Active |
| COc1ccc(-c2ccc3c(c2)-n2c(noc2=O)CO3)cc1 | – | Active | Active |
| O=c1onc2n1-c1ncccc1OC2 | – | Active | Active |

Continued, values first:

| inhibition (Rattus norvegicus [1]) | inhibition (Rattus norvegicus [2]) | inhibition (Rattus norvegicus [3]) | SMILES |
| --- | --- | --- | --- |
| inactive | – | – | O=c1c2ccccc2nc2n1-c1cc(Br)ccc1OC2 |
| inactive | – | – | O=c1c2ccccc2nc2n1-c1ccccc1OC2 |
| – | Active | Active | O=c1c2ccc(Cl)cc2nc2n1-c1ccccc1OC2 |
